# Published values gathered from unrelated publications.
# Protocols differ between the studies behind these lines.
# Cell line: HeLa
# Observed: cell growth or viability
SMILES,method,time,IC50
C[C@@H](O)C(=O)CCCCCCC(=O)Nc1ccccc1,XTT,,> 50 µM
NCCCOc1cc(NC(=O)c2cc(OCc3c[nH]nn3)cc(C(=O)Nc3cc(OCCCN)c4ccccc4n3)n2)nc2ccccc12,ATP luminescence,72 h,> 40 µM
COc1cc(C)c(-c2c(C)cc(OC)c3c(=O)cc(-c4ccc(N(C)C)cc4)oc23)c2oc(-c3ccc(N(C)C)cc3)cc(=O)c12,MTT,48 h,1.4 µM
COC1=C2C[C@@H](C)C[C@H](OC)[C@H](O)[C@@H](C)/C=C(\C)[C@H](OC(N)=O)[C@@H](OC)/C=C\C=C(/C)C(=O)NC(=CC1=O)C2=O,MTT,,0.651 µM
CC(=O)c1ccc(-c2cccc(NC(=O)CCc3cccc4c3B(O)OC4)c2)cc1,ATP luminescence,72 h,0.858 µM
Cc1ccc2c(Br)cc(Br)c(O)c2n1,MTT,48 h,> 150 µM
COC(=O)CN=c1scc(-c2ccccc2)n1-c1ccccc1[N+](=O)[O-],MTT,72 h,6.02 µM
COc1ccc(-c2cc(=O)c3c(OC)cc(OC)c(-c4c(OC)cc(OC)c5c(=O)cc(-c6ccc(OC)cc6)oc45)c3o2)cc1,MTT,48 h,39.5 µM
CC1(C)SC2C(NC(=O)C(NC(=O)C3=C(O)C4(CC4)NC3=O)c3ccccc3)C(=O)N2C1C(=O)O (centres unmarked),ATP luminescence,48 h,103 µg/mL
OCCCC#CC#CCCCO,MTT,24 h,39.3 µg/mL
COc1cc(OC)c2c(=O)cc(-c3ccc(Br)cc3)oc2c1-c1c(OC)cc(OC)c2c(=O)cc(-c3ccc(Br)cc3)oc12,MTT,48 h,96.1 µM
CC1(C)[C@@H](O)CC[C@]2(C)[C@H]3C(=O)C=C4[C@@H]5C[C@@](C)(C(=O)O)CC[C@]5(C)CC[C@@]4(C)[C@]3(C)CC[C@@H]12,MTT,48 h,17.3 µM
COc1cccc2c1C(=O)c1c(O)c3c(c(O)c1C2=O)C[C@@](O)(C(=O)CO)C[C@@H]3O[C@H]1C[C@H](N)[C@H](O)[C@H](C)O1,MTT,24 h,1.2 µM
O=C(c1ccccc1)c1cc2c(-c3ccccc3)c(O)ccc2o1,,,35 µM
COc1cc(OC)c2c(=O)cc(-c3cccc(Br)c3)oc2c1,MTT,48 h,72 µM
C#CCOc1cc(C(=O)Nc2cc(OCCCN)c3ccccc3n2)nc(C(=O)Nc2cc(OCCCN)c3ccccc3n2)c1,ATP luminescence,72 h,3.6 µM
Cc1ccc(C#CC#Cc2ccc(C)cc2)cc1,MTT,24 h,70.5 µg/mL
CC(C)C1NC(=O)C(C(=O)NC(C(=O)NC2C(=O)N3C2SC(C)(C)C3C(=O)O)c2ccccc2)=C1O (centres unmarked),ATP luminescence,48 h,59 µg/mL
NCCOc1cc(NC(=O)c2cccc(C(=O)Nc3cc(OCCN)c4ccccc4n3)n2)nc2ccccc12,ATP luminescence,72 h,1.2 µM
Cc1c(O)c(=O)ccn1-c1ccc(C(=O)O)cc1,MTT,72 h,600 µM
O=c1[nH]cc(F)c(=O)[nH]1,,72 h,0.54 µM
COc1ccc(C(=O)O[C@@H]2CN3Cc4c(cc5c(c4OC)OCO5)[C@@]24C=C[C@H](OC)C[C@@H]34)cc1OC,WST-1,48 h,4.8 µM
CC1(C)SC2C(NC(=O)C(NC(=O)C3=C(O)C(Cc4ccc(F)cc4)NC3=O)c3ccccc3)C(=O)N2C1C(=O)O (centres unmarked),ATP luminescence,48 h,123 µg/mL
